Entries after “also recorded” stand apart in the source; their conditions may differ. Values belong to the compound of their own block, whether it stands above or below them.
Columns and labels:
[1] = target: T1, NET (Macaca mulatta, UniProt Q9MYW8); assay: MicroPET imaging in anesthetized rhesus monkeys; type: in vivo, rhesus monkey; conditions: for Peak ratio of uptake cerebellum to caudate / Peak ratio of uptake midbrain to caudate / Peak ratio of uptake thalamus to caudate: time not stated; for time of peak uptake in all regions of interest: followed by fast washout
T1 sequence (Q9MYW8 1-617): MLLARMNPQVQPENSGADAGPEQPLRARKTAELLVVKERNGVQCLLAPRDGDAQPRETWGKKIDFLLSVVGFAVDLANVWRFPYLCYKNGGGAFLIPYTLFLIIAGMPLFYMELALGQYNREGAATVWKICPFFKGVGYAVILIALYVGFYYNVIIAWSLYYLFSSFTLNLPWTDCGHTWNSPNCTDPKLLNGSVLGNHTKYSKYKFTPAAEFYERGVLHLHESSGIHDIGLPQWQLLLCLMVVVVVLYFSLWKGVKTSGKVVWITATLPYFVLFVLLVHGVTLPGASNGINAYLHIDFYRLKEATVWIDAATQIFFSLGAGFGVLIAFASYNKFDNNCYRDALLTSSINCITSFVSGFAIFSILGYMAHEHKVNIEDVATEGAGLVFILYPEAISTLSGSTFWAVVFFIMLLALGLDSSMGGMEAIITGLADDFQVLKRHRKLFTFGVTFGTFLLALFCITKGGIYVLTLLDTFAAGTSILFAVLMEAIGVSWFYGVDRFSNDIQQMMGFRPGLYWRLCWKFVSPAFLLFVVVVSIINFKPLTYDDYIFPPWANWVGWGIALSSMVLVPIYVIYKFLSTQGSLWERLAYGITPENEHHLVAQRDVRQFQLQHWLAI

[2] = target: T1, NET; assay: PET imaging in awake rhesus monkeys; type: in vivo, rhesus monkey; conditions: for effect of isoflurane anesthesia / awake state on binding kinetics: awake vs anesthetized monkeys
[3] = tested on: NET; conditions: cited from earlier work
[4] = tested on: NET; conditions: rats, 60 min post injection; cited from earlier work
[5] = target: human NET (hNET) (Homo sapiens, UniProt P23975); assay: In vitro competition binding vs [3H]nisoxetine in transfected HEK-293 cells
Sequence of human NET (hNET) (P23975 whole entry): as the sequence (Q9MYW8 1-617) above, with S15N, A19T, V246I, I410V, I427V, G452S, V606I counted along it

[6] = tested on: NET; conditions: cynomolgus monkeys and human; cited from earlier work
[7] = Lipophilicity measurement; type: physicochemical; conditions: relative to 1
Procedure, shortened: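 Radiolabeled test compound (~5–10 µCi) was added to 2 mL 1-octanol plus 2 mL 0.02 M sodium phosphate buffer (pH 7.4), vortexed 10 min at room temperature, then centrifuged 5 min. A 0.5 mL sample of each layer was gamma-counted and decay corrected. log P7.4 = log(octanol counts/buffer counts) per replicate; three replicates averaged.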

[8] = target: human SERT (hSERT) (Homo sapiens, UniProt P31645); assay: In vitro competition binding vs [3H]citalopram in transfected HEK-293 cells; conditions: Ki ratio relative to 1
Sequence of human SERT (hSERT) (P31645 whole entry): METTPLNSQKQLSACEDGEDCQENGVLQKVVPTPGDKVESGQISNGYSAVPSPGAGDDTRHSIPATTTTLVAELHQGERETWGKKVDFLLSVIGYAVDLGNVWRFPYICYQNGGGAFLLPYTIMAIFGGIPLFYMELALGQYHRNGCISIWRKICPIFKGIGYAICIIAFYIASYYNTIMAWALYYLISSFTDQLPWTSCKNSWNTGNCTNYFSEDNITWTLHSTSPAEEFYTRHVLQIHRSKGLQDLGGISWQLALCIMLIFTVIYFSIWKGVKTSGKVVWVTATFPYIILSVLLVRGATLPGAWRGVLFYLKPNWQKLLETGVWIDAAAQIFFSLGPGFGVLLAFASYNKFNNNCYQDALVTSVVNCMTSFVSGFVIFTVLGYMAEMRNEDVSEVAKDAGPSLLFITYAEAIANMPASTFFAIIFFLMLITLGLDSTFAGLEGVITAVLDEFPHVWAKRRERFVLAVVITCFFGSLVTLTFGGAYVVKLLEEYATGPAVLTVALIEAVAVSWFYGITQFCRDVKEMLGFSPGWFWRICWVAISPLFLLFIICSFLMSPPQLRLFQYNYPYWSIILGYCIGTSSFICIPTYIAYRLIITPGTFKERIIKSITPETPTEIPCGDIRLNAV

[9] = after injection, baseline, anesthetized
[10] = postinjection, baseline, anesthetized

Structure (SMILES): [18F]CCCOc1ccccc1OC(c1ccccc1)C1CNCCO1 (centres unmarked) [[^18F]3]
Peak ratio of uptake cerebellum to caudate ([1]; baseline, anesthetized): 0.95
Peak ratio of uptake midbrain to caudate ([1]; baseline, anesthetized): 1.18
Peak ratio of uptake thalamus to caudate ([1]; baseline, anesthetized): 1.18
time of peak uptake in all regions of interest ([1]; baseline, anesthetized): 15 min

effect of isoflurane anesthesia / awake state on binding kinetics [2]: not significantly altered
time of peak uptake ([2]; both awake and anesthetized monkey studies): 17.5 to 35 min
highest ratios of uptake in NET-rich regions to that in caudate ([1]; 45 min, anesthetized): 1.30–1.45
Ratio of uptake pons to caudate (peak) ([1]; 45 min, baseline, anesthetized): 1.40
time of peak uptake of radioactivity in thalamus and pons [1, 9]: 15.5 to 27.5 min
time to specific binding peak equilibrium (quasi-equilibrium) ([1]; after injection, both anesthetized and awake states): less than 1 h
half-time for clearance from peak uptake (T1/2), thalamus and pons ([1]; baseline, anesthetized): ~ 105 min
time of peak uptake in caudate [1, 10]: 18 to 35 min
time of peak uptake in midbrain and cerebellum [1, 10]: 9.5 to 18.5 min
Structure (SMILES): [11CH3]c1ccccc1O[C@@H](c1ccccc1)[C@@H]1CNCCO1 [[^11C]1]

Structure (SMILES): [11CH3]Oc1ccccc1O[C@@H](c1ccccc1)[C@@H]1CNCCO1 [(S,S)-[^11C]MeNER]
ratios of uptake in NET-rich brain regions to striatum ([3]; 90 min postinjection): 1.4–1.6
thalamus-to-striatum uptake ratios ([3]; cynomolgus monkeys and baboons): 1.4–1.6
hypothalamus-to-striatum uptake ratio [4]: 2.5

Structure (SMILES): [18F]CCOc1ccccc1OC(c1ccccc1)C1CNCCO1 (centres unmarked) [[^18F]2]
Peak ratio of uptake cerebellum to caudate ([1]; baseline, anesthetized): 1.05
Peak ratio of uptake midbrain to caudate ([1]; baseline, anesthetized): 1.13
Peak ratio of uptake thalamus to caudate ([1]; baseline, anesthetized): 1.13
time of peak uptake in all regions of interest ([1]; baseline, anesthetized): 15 min

Structure (SMILES): COc1ccccc1O[C@@H](c1ccccc1)[C@@H]1CNCCO1 [(S,S)-MeNER, reference compound]
NET selectivity DAT/NET ([5]; ratio of Ki values): >2000

Structure (SMILES): [2H]C([2H])([18F])Oc1ccccc1O[C@@H](c1ccccc1)[C@H]1CNCCO1 [(S,S)-[^18F]FMeNER-D2]
thalamus-to-striatum binding ratio [6]: ~ 1.5

times more potent than 1 for the NET ([5]; Ki ratio relative to 1): 3.4 times
increase of log P7.4 on substitution of oxygen by sulfur [7]: 0.43
times more potent than 1 for the SERT [8]: 6.5 times
Structure (SMILES): Cc1ccccc1S[C@@H](c1ccccc1)[C@@H]1CNCCO1 [compound 4, (2S,3S)-2-[α-(2-Methylphenylthio)phenylmethyl]morpholine]

displacement of radioactivity in the caudate in chase study with SERT ligand ([1]; (R,S)-citalopram HBr 1.5 mg/kg 40 min after injection): no displacement
time of peak uptake of radioactivity in thalamus and midbrain [1, 9]: 27.5 to 45 min
washout T1/2, thalamus and midbrain ([1]; baseline, anesthetized): ~ 160 min
Structure (SMILES): [11CH3]c1ccccc1S[C@@H](c1ccccc1)[C@@H]1CNCCO1 [[^11C]4]
effect of isoflurane anesthesia / awake state on binding kinetics [2]: markedly decreased; also recorded: greatly decreased
